According to ChEMBL document CHEMBL1123896 (J Med Chem, 1987):

Columns and labels:
[1] = Apparent lipophilicity (log kw) at pH 7.5; assay type: physicochemical; details: buffer
In short: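 Measured at pH 7.5 by RP-HPLC. Capacity factors were extrapolated to 0% methanol, and the resulting log kw was taken as apparent lipophilicity. Values that could not be measured were estimated from derived fragmental values.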

[2] = Selectivity pIC50 (sigma)-pIC50(D2)
D(2) dopamine receptor = D(2) dopamine receptor (Rattus norvegicus, UniProt P61169); assay: Binding affinity for dopamine receptor D2 was evaluated by the ability to displace [3H]spiperone
[3] = biological target: Sigma non-opioid intracellular receptor 1 (Rattus norvegicus, UniProt Q9R0C9); assay: Binding affinity against sigma receptor
[4] = biological target: D(2) dopamine receptor (Rattus norvegicus) (UniProt P61169); assay: Eudisimic index was determined for the compound against Dopamine receptor D2
In short: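 Eudismic index is the log of the eutomer/distomer affinity ratio, calculated as pIC50(eutomer) − pIC50(distomer) for each enantiomer pair. The pIC50 values come from displacement of specific [3H]spiperone binding at the dopamine D2 receptor.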

[5] = biological target: Sigma non-opioid intracellular receptor 1 (Rattus norvegicus) (UniProt Q9R0C9); assay: Eudisimic index was determined for the compound against sigma receptor
In short: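 Eudismic index is the log of the eutomer/distomer affinity ratio, calculated as pIC50(eutomer) − pIC50(distomer) for each enantiomer pair, using σ-receptor binding pIC50 values.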

[6] = biological target: D(2) dopamine receptor (Rattus norvegicus) (UniProt P61169)

Sequence of Sigma non-opioid intracellular receptor 1 (Rattus norvegicus) (Q9R0C9 whole entry): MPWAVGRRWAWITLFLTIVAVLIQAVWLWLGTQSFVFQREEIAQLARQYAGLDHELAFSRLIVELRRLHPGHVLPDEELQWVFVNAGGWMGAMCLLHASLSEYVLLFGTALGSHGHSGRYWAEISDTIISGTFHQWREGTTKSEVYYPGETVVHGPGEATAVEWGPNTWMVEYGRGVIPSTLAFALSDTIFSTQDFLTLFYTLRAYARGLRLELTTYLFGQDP
Sequence of D(2) dopamine receptor (Rattus norvegicus) (P61169 whole entry): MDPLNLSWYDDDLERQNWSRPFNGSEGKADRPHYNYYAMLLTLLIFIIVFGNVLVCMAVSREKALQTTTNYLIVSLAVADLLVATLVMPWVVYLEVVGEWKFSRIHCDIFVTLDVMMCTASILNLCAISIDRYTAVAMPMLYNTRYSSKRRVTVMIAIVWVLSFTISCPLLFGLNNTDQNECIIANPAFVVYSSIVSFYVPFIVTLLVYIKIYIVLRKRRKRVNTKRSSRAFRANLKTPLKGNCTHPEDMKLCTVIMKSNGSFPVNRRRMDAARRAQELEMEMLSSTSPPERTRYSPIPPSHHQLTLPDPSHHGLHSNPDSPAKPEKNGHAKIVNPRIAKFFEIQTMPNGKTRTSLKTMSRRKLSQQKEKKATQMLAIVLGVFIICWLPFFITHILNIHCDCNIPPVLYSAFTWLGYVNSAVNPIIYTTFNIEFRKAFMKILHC
Sequence of Sigma non-opioid intracellular receptor 1 (Q9R0C9 whole entry): as the sequence (Q9R0C9 whole entry) above
Sequence of D(2) dopamine receptor (P61169 whole entry): as the sequence (P61169 whole entry) above

Structure (SMILES) | Log kw [1] | Selectivity [2] | EI [4] | EI [5] | other results
CC(C)N1CCC[C@@H](c2cccc(O)c2)C1 | 0.84 | 0.23 |  |  | 
CN1CCC[C@@H](c2cccc(O)c2)C1 | 0.94 | 0.01 |  |  | IC50 (D(2) dopamine receptor): 1950 nM; IC50 [3]: 1910 nM
CCCCN1CCC[C@H](c2cccc(O)c2)C1 | 1.41 |  | 0.99 | 0.54 | 
CCCN1CCC[C@@H](c2cccc(O)c2)C1 [PRECLAMOL] | 1.05 |  |  |  | 
CCCCN1CCC[C@@H](c2cccc(O)c2)C1 | 1.41 | 0.95 |  |  | 
Oc1cccc([C@@H]2CCCN(CCc3ccccc3)C2)c1 | 2.27 | 0.44 |  |  | 
CCN1CCC[C@H](c2cccc(O)c2)C1 | 0.84 |  |  |  | 
Oc1cccc([C@@H]2CCCNC2)c1 | 0.41 | -0.95 |  |  | 
Oc1cccc([C@H]2CCCNC2)c1 | 0.41 | -1.02 | 0.6 | 0.53 | 
Oc1cccc([C@H]2CCCN(CCc3ccccc3)C2)c1 | 2.27 |  | 1.45 | 0.3 | 
CC(C)N1CCC[C@H](c2cccc(O)c2)C1 | 0.84 |  | 1.53 |  | EI [6]: 0.07
CCCN1CCC[C@H](c2cccc(O)c2)C1 | 1.05 |  | 0.61 | 0.71 | 
CCN1CCC[C@@H](c2cccc(O)c2)C1 | 0.84 |  |  |  | 
CN1CCC[C@H](c2cccc(O)c2)C1 | 0.96 |  | 0.32 | 0.71 | 
